Results gathered from unrelated publications.
Protocols differ between the studies behind these lines. In brackets after ≈: the same amount, converted by molar mass.

SMILES | tested on | assay | setting | quantity | result
CCCCOc1cccc(-c2cnc3c(n2)CCCC3)c1 | Haemonchus contortus | parasite motility | 72 h, larva | IC50 | 17.7 µM
C[C@@H](Oc1cc(-c2cnn(C3CCNCC3)c2)cnc1N)c1c(Cl)ccc(F)c1Cl | NCI-H2228 | cell growth or viability, MTT | 5 µg/mL, 72 h | inhibition | 85.2%
CCCCc1cccc(-c2cnc3c(n2)CCCC3)c1 | Haemonchus contortus | parasite motility | 48 h, larva | IC50 | 23.3 µM
O=C(Nc1ccccc1-c1ccc(F)c(F)c1)c1nccnc1C(F)(F)F | Penicillium digitatum | microbial growth |  | EC50 | > 100 µg/mL
Cc1ccc(C(CS(=O)(=O)c2ccccc2)=NN=C2N=C(c3ccc(Br)cc3)CS2)cc1 | SK-MEL-23 | cell growth or viability, MTT | 6.3 µM, 48 h | viability | 63.7%
CCCCCc1ccc(-c2cnc3c(n2)CCCC3)cc1 | Haemonchus contortus | parasite motility | 72 h, larva | IC50 | 14.4 µM
Cc1ncc([N+](=O)[O-])n1CCO | Eggerthella lenta | microbial growth, agar dilution | 48 h | MIC | 0.5 µg/mL (≈ 2.92 µM)
CCCCOc1ccc(-c2cnc3c(n2)CCCC3)cc1 | Haemonchus contortus | parasite motility | 72 h, larva | IC50 | 6.9 µM
Cc1ccc(C(CS(=O)(=O)c2ccccc2)=NNc2nc(C)c(N=Nc3cccc(C)c3)s2)cc1 | SK-MEL-23 | cell growth or viability, MTT | 25 µM, 48 h | viability | 44%
Cc1cc(Nc2ncc(Cl)c(Nc3ccccc3S(=O)(=O)C(C)C)n2)c(OC(C)C)cc1C1CCNCC1 | NCI-H2228 | cell growth or viability, MTT | 0.2 µg/mL, 72 h | inhibition | 70.9%
O=c1[nH]c(NCc2ccc(Cl)c(Cl)c2)nc2ncn(CCCCCN3CCOCC3)c12 | Eggerthella lenta | microbial growth, agar dilution | 48 h | MIC | > 32 µg/mL
Cc1ccc(C(CS(=O)(=O)c2ccccc2)=NNC2=NC(=O)C(=NNc3ccccc3)S2)cc1 | SK-MEL-23 | cell growth or viability, MTT | 0.4 µM, 48 h | viability | 50.5%
